Laboratory results as given in ChEMBL document CHEMBL4229360, “Antimalarial agents against both sexual and asexual parasites stages: structure-activity relationships and biological studies of the Malaria Box compound 1-[5-(4-bromo-2-chlorophenyl)furan-2-yl]-N-[(piperidin-4-yl)methyl]methanamine (MMV019918) and analogues” (Eur J Med Chem, 2018).

How the values were obtained:
Plasmodium falciparum [1] = test: Antiplasmodial activity against chloroquine-sensitive Plasmodium falciparum D10 after 72 hrs by lactate dehydrogenase assay; format: functional, organism-based; conditions: D10, 72 h
Method in brief: (§1)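 Asynchronous blood-stage cultures at 1–1.5% parasitemia and 1% final hematocrit in human A+ RBCs, RPMI 1640 with 1% AlbuMax, hypoxanthine, HEPES and glutamine. Serial dilutions from DMSO stocks, final DMSO <1%. Incubated 72 h at 37 °C under 1% O₂/5% CO₂. IC50 is the mean of ≥3 experiments in duplicate.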

Plasmodium falciparum [2] = test: Antiplasmodial activity against chloroquine-resistant Plasmodium falciparum W2 after 72 hrs by lactate dehydrogenase assay; format: functional, organism-based; conditions: W2, 72 h; method in brief: as §1
Plasmodium falciparum [3] = test: Gametocytocidal activity against Plasmodium falciparum 3D7 elo1-pfs16-CBG99 late-stage (4 to 5) gametocytes assessed as inhibition of parasite viability after 72 hrs by luciferase reporter assay; format: functional, organism-based; conditions: 3D7 elo1-pfs16-CBG99, 72 h
Method in brief: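 Transgenic 3D7elo1-pfs16-CBG99 gametocytes express CBG99 luciferase from the pfs16 promoter. Stage IV–V gametocytes (Giemsa-checked) were exposed at day 8–10 after NAG addition to serial dilutions in complete medium for 72 h. Samples at 2% haematocrit were then mixed 1:1 with D-luciferin (1 mM, pH 5.5 citrate) for 10 min and luminescence was read. IC50 came from non-linear regression, mean of ≥3 experiments in duplicate.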

Plasmodium falciparum [4] = test: Antiplasmodial activity against gametocytes of Plasmodium falciparum NF54 infected in Anopheles stephensi mosquitoes after 24 hrs by standard membrane feeding assay; format: functional, organism-based; conditions: NF54, 24 h
[5] = Cardiotoxicity in Langendorff perfused Wistar rat heart assessed as reduction of left ventricular pressure; format: toxicity, tissue-based
[6] = Cardiotoxicity in Langendorff perfused Wistar rat heart assessed as coronary perfusion pressure at 0.1 to 10 uM; format: toxicity, tissue-based
[7] = Cardiotoxicity in Langendorff perfused Wistar rat heart assessed as frequency of heart rate at 0.1 uM by electrocardiography (reference value: 247.05 to 275.90 bpm); format: toxicity, tissue-based
[8] = Cardiotoxicity in Langendorff perfused Wistar rat heart assessed as frequency of heart rate at 1 uM by electrocardiography (reference value: 247.05 to 275.90 bpm); format: toxicity, tissue-based
[9] = Cardiotoxicity in Langendorff perfused Wistar rat heart assessed as frequency of heart rate at 3 uM by electrocardiography (reference value: 247.05 to 275.90 bpm); format: toxicity, tissue-based
[10] = Cardiotoxicity in Langendorff perfused Wistar rat heart assessed as frequency of heart rate at 10 uM by electrocardiography (reference value: 247.05 to 275.90 bpm); format: toxicity, tissue-based
[11] = Cardiotoxicity in Langendorff perfused Wistar rat heart assessed as cycle length interval time at 0.1 uM by electrocardiography (reference value: 217.15 to 242.23 milliseconds); format: toxicity, tissue-based
[12] = Cardiotoxicity in Langendorff perfused Wistar rat heart assessed as cycle length interval time at 1 uM by electrocardiography (reference value: 217.15 to 242.23 milliseconds); format: toxicity, tissue-based
[13] = Cardiotoxicity in Langendorff perfused Wistar rat heart assessed as cycle length interval time at 3 uM by electrocardiography (reference value: 217.15 to 242.23 milliseconds); format: toxicity, tissue-based
[14] = Cardiotoxicity in Langendorff perfused Wistar rat heart assessed as cycle length interval time at 10 uM by electrocardiography (reference value: 217.15 to 242.23 milliseconds); format: toxicity, tissue-based
[15] = Cardiotoxicity in Langendorff perfused Wistar rat heart assessed as PQ interval time at 0.1 uM by electrocardiography (reference value: 41.13 to 42.63 milliseconds); format: toxicity, tissue-based
[16] = Cardiotoxicity in Langendorff perfused Wistar rat heart assessed as PQ interval time at 1 uM by electrocardiography (reference value: 41.13 to 42.63 milliseconds); format: toxicity, tissue-based
[17] = Cardiotoxicity in Langendorff perfused Wistar rat heart assessed as PQ interval time at 3 uM by electrocardiography (reference value: 41.13 to 42.63 milliseconds); format: toxicity, tissue-based
[18] = Cardiotoxicity in Langendorff perfused Wistar rat heart assessed as PQ interval time at 10 uM by electrocardiography (reference value: 41.13 to 42.63 milliseconds); format: toxicity, tissue-based
[19] = Cardiotoxicity in Langendorff perfused Wistar rat heart assessed as QRS interval time at 0.1 uM by electrocardiography (reference value: 13.31 to 14.35 milliseconds); format: toxicity, tissue-based
[20] = Cardiotoxicity in Langendorff perfused Wistar rat heart assessed as QRS interval time at 1 uM by electrocardiography (reference value: 13.31 to 14.35 milliseconds); format: toxicity, tissue-based
[21] = Cardiotoxicity in Langendorff perfused Wistar rat heart assessed as QRS interval time at 3 uM by electrocardiography (reference value: 13.31 to 14.35 milliseconds); format: toxicity, tissue-based
[22] = Cardiotoxicity in Langendorff perfused Wistar rat heart assessed as QRS interval time at 10 uM by electrocardiography (reference value: 13.31 to 14.35 milliseconds); format: toxicity, tissue-based
[23] = Cardiotoxicity in Langendorff perfused Wistar rat heart assessed as QTc interval time at 0.1 uM by electrocardiography (reference value: 76.45 to 80.07 milliseconds); format: toxicity, tissue-based
[24] = Cardiotoxicity in Langendorff perfused Wistar rat heart assessed as QTc interval time at 1 uM by electrocardiography (reference value: 76.45 to 80.07 milliseconds); format: toxicity, tissue-based
[25] = Cardiotoxicity in Langendorff perfused Wistar rat heart assessed as QTc interval time at 3 uM by electrocardiography (reference value: 76.45 to 80.07 milliseconds); format: toxicity, tissue-based
[26] = Cardiotoxicity in Langendorff perfused Wistar rat heart assessed as QTc interval time at 10 uM by electrocardiography (reference value: 76.45 to 80.07 milliseconds); format: toxicity, tissue-based
[27] = target: T1, Phosphoethanolamine N-methyltransferase (Plasmodium falciparum) (UniProt Q8IDQ9); test: Inhibition of plasmodium falciparum phosphoethanolamine N-methyltransferase expressed in Escherichia coli assessed as remaining enzyme activity at 100 uM using phosphoethanolamine as substrate and [methyl-14C] SAM by radiochemical assay
T1 sequence (whole entry): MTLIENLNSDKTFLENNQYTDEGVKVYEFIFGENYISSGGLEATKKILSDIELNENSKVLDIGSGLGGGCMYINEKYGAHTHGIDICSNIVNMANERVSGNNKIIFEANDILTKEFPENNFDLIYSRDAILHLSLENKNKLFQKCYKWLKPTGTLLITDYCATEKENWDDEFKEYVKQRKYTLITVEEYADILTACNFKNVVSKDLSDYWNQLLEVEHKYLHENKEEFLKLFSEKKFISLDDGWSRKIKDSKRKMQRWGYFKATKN
Method in brief: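 Recombinant PfPMT purified from E. coli, 2 μg per 100 μL reaction. Buffer 0.1 M HEPES-KOH pH 8.0, 2 mM Na2EDTA, 10% glycerol, 5% DMSO, with 30 μM SAM (100 nCi [methyl-14C]SAM) and 55 μM phosphoethanolamine; radiochemical read-out.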

hERG (KCNH2) = hERG (KCNH2) (Homo sapiens, UniProt Q12809); test: Inhibition of human ERG at 50 uM
Plasmodium falciparum [28] = test: Antiplasmodial activity against Plasmodium falciparum asexual stage forms; format: functional, organism-based
Plasmodium falciparum [29] = test: Gametocytocidal activity against Plasmodium falciparum late stage gametocytes; format: functional, organism-based
Plasmodium falciparum [30] = test: Antiplasmodial activity against Plasmodium falciparum sexual stage forms; format: functional, organism-based
[31] = target: Voltage-dependent L-type calcium channel subunit alpha-1C (Rattus norvegicus, UniProt P22002); test: Inhibition of CaV1.2 channel in rat tail artery myocytes assessed as reduction in Ba2+ current at -50 mV holding potential by whole-cell patch-clamp assay; format: cell-based; conditions: rat
Method in brief: (§2)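 Freshly isolated rat tail artery smooth muscle cells (collagenase digestion), whole-cell patch clamp at 20–22 °C. External solution: 5 mM Ba2+, 30 mM TEA; Cs+-based internal solution, pH 7.4. Currents from 250-ms pulses to 0 mV from Vh −50 mV at 0.067 Hz, after 7–10 min stabilisation. Leak corrected with 10 μM nifedipine. Peak current as % of control; n = 3–6 cells from ≥3 animals.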

CaV1.2 channel = CaV1.2 channel (Rattus norvegicus, UniProt P22002); test: Inhibition of CaV1.2 channel in rat tail artery myocytes assessed as reduction in Ba2+ current at 10 uM at -50 mV holding potential by whole-cell patch-clamp assay; format: cell-based; method in brief: as §2
[32] = Cytotoxicity against mouse NIH/3T3 cells after 24 hrs by neutral red uptake assay; format: cell-based, NIH3T3; conditions: read-out: TC50
Method in brief: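 NIH3T3 cells exposed for 24 h; viability by neutral red uptake. Mean of three experiments, six replicates each.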

Plasmodium falciparum [33] = test: Antiplasmodial activity against asexual blood stage Plasmodium falciparum NF54 after 72 hrs by SYBR green-based fluorometric analysis; format: functional, organism-based; conditions: NF54, 72 h
Method in brief: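 Asexual NF54 seeded at 0.83% parasitaemia, 1.5% haematocrit, in RPMI1640 with 10% human serum. Serial dilutions, final DMSO 0.1%. Incubated 72 h at 37 °C under 3% O2, 4% CO2, then read by SYBR Green fluorescence.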

Plasmodium falciparum [34] = test: Gametocytocidal activity against Plasmodium falciparum NF54 HGL gametocytes assessed as inhibition of parasite viability after 72 hrs by ONE-Glo reagent based luminescence assay; format: functional, organism-based
Method in brief: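 NF54 gametocytes raised in 5% haematocrit RPMI1640/10% human serum, with 50 mM NAG on days 4–9. Mainly stage IV gametocytes isolated on day 11 by Percoll gradient and seeded at 5000 cells/well, final DMSO 0.1%. Incubated 72 h at 37 °C, 3% O2, 4% CO2; viability by ONE-Glo luminescence.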

Sequence of Voltage-dependent L-type calcium channel subunit alpha-1C (P22002 whole entry): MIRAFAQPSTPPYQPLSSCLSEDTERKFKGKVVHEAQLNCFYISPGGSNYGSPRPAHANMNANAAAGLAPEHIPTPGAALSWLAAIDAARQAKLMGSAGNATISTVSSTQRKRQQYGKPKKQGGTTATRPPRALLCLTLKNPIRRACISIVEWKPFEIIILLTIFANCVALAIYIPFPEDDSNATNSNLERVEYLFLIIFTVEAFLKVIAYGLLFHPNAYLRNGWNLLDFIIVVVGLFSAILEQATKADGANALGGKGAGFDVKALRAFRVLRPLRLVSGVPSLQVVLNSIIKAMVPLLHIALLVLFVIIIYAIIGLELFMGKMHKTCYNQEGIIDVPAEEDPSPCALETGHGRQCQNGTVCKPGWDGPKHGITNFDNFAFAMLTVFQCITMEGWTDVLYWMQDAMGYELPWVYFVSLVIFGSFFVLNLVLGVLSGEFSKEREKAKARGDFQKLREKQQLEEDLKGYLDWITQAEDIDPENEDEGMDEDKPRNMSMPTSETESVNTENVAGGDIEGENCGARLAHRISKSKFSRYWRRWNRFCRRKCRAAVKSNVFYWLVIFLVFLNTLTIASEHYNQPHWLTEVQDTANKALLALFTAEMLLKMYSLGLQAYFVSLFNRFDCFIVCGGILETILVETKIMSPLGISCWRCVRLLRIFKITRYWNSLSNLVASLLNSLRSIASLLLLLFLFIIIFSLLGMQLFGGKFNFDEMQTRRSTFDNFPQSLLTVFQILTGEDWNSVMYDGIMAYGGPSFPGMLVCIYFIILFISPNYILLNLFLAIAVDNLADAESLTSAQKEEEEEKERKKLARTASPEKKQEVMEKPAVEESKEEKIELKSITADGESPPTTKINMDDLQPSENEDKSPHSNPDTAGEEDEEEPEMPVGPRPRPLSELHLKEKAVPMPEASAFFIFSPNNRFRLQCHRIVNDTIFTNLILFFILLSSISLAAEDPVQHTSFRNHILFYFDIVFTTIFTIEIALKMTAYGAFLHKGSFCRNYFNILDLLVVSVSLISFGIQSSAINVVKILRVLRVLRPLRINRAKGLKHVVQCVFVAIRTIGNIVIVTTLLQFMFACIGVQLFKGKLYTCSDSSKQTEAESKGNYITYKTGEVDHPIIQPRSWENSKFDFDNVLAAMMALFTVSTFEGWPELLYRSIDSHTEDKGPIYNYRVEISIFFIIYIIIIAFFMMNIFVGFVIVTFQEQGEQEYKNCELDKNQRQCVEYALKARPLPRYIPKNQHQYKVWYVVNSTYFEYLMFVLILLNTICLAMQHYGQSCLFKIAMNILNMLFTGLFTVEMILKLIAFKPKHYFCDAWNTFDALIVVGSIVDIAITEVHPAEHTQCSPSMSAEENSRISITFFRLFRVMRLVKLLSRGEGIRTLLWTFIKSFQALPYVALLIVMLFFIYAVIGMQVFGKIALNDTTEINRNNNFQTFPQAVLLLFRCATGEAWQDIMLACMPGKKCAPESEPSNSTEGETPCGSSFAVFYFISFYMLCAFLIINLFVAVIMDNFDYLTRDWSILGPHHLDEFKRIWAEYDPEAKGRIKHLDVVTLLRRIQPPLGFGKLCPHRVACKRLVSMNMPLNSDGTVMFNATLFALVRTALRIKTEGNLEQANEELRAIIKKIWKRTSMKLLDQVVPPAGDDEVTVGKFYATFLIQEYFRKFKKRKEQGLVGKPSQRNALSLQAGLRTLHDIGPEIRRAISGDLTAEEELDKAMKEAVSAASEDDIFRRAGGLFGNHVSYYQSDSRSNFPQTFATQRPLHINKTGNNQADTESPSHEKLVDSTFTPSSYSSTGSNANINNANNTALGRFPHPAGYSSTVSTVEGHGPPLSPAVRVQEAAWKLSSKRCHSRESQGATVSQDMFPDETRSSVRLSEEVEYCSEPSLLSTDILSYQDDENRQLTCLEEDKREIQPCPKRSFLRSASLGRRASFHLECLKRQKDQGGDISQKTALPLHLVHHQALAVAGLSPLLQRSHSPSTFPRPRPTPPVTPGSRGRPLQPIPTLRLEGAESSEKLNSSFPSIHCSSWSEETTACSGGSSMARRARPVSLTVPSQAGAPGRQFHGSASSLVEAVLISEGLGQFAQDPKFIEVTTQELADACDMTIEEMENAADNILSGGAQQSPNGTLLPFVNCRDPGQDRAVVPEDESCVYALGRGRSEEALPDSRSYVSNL
Sequence of CaV1.2 channel (P22002 whole entry): as above
Sequence of hERG (KCNH2) (Q12809 whole entry): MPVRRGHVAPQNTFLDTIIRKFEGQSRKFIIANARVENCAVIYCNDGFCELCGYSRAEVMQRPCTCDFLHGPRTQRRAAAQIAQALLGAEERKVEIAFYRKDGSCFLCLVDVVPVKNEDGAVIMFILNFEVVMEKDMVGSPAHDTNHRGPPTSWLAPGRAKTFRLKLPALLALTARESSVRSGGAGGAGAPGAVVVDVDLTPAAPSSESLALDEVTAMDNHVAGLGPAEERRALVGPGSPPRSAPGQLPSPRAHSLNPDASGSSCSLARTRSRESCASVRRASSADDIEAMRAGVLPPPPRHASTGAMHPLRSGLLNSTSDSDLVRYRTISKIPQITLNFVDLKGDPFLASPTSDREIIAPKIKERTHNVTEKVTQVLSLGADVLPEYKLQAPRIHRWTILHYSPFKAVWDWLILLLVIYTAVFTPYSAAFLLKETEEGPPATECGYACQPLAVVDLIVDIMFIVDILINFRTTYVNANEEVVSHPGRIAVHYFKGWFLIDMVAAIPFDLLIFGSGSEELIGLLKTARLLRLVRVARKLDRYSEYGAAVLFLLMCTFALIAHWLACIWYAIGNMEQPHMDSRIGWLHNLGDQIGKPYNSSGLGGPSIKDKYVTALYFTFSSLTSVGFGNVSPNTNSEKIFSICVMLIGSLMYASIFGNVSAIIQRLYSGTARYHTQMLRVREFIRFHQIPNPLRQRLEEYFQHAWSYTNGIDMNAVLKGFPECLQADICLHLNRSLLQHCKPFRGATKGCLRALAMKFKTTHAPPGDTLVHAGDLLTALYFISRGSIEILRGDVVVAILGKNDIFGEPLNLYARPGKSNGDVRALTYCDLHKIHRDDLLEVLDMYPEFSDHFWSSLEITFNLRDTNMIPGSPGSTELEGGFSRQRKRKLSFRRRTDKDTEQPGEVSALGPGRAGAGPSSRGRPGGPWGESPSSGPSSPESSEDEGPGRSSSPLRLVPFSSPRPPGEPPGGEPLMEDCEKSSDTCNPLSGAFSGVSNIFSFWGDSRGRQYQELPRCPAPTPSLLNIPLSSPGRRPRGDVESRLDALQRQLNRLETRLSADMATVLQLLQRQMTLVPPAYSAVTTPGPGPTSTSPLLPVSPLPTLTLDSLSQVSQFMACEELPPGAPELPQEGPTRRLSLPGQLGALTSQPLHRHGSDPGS

SMILES: c1ccc(-c2ccc(CNCC3CCNCC3)o2)cc1
- IC50 (Plasmodium falciparum [1]): 3500 nM
- IC50 (Plasmodium falciparum [2]): 9.1 µM
- IC50 (Plasmodium falciparum [3]): 8.6 µM

SMILES: Clc1cc(Br)ccc1-c1ccc(CNCC2CCNCC2)o1
- IC50 (Plasmodium falciparum [1]): 770 nM
- IC50 (Plasmodium falciparum [2]): 2.3 µM
- IC50 (Plasmodium falciparum [3]): 1.2 µM
- EC50 (Plasmodium falciparum [4]): 70 nM
- Activity [5]: Dose-dependent effect
- Activity [6]: Non-Toxic
- Activity [7]: 256.15 bpm
- Activity [8]: 258.35 bpm
- Activity [9]: 257.71 bpm
- Activity [10]: 222.74 bpm
- Time [11]: 235.08 ms
- Time [12]: 232.48 ms
- Time [13]: 233.9 ms
- Time [14]: 272.57 ms
- Time [15]: 42.29 ms
- Time [16]: 42.5 ms
- Time [17]: 47.9 ms
- Time [18]: 67.5 ms
- Time [19]: 14.25 ms
- Time [20]: 15.8 ms
- Time [21]: 17.46 ms
- Time [22]: 23.75 ms
- Time [23]: 81.51 ms
- Time [24]: 80.93 ms
- Time [25]: 82.1 ms
- Time [26]: 80.99 ms
- Activity [27]: 92%
- inhibition at 50 µM (hERG (KCNH2)): 83%
- IC50 (Plasmodium falciparum [28]): < 1000 nM
- IC50 (Plasmodium falciparum [29]): < 1000 nM
- IC50 (Plasmodium falciparum [30]): < 1000 nM
- inhibition (INH) [31]: Dose-dependent effect
- inhibition at 10 µM (CaV1.2 channel): 57%

SMILES: C[N+](C)(CCCNCc1ccc(-c2ccc(Cl)cc2Br)o1)Cc1ccccc1
- IC50 (Plasmodium falciparum [1]): 550 nM
- IC50 (Plasmodium falciparum [2]): 0.66 µM
- IC50 (Plasmodium falciparum [3]): 4.8 µM
- Activity [27]: 95.8%

SMILES: Clc1ccccc1-c1ccc(CNCC2CCNCC2)o1
- IC50 (Plasmodium falciparum [1]): 2100 nM
- IC50 (Plasmodium falciparum [2]): 4.3 µM
- IC50 (Plasmodium falciparum [3]): 5.9 µM

SMILES: CN(C)CCCNCc1ccc(-c2ccc(Br)cc2Cl)o1
- IC50 (Plasmodium falciparum [1]): 1200 nM
- IC50 (Plasmodium falciparum [2]): 1.4 µM
- IC50 (Plasmodium falciparum [3]): 1.1 µM
- CC50 at 24 h [32]: 5 µM

SMILES: N#Cc1ccc(-c2ccc(CNCC3CCNCC3)o2)cc1
- IC50 (Plasmodium falciparum [1]): 1100 nM
- IC50 (Plasmodium falciparum [2]): 6.3 µM
- IC50 (Plasmodium falciparum [3]): 18.4 µM
- Activity [27]: 73.2%

SMILES: FC(F)(F)c1ccc(-c2ccc(CNCC3CCNCC3)o2)cc1
- IC50 (Plasmodium falciparum [1]): 410 nM
- IC50 (Plasmodium falciparum [2]): 1.5 µM
- IC50 (Plasmodium falciparum [3]): 1.9 µM
- CC50 at 24 h [32]: 50 µM

SMILES: Brc1ccc(-c2ccc(CNCC3CCNCC3)o2)cc1
- IC50 (Plasmodium falciparum [1]): 1100 nM
- IC50 (Plasmodium falciparum [2]): 8 µM
- IC50 (Plasmodium falciparum [3]): 4.4 µM

SMILES: Oc1ccccc1-c1ccc(CNCC2CCNCC2)o1
- IC50 (Plasmodium falciparum [1]): 4400 nM
- IC50 (Plasmodium falciparum [2]): 9.6 µM
- IC50 (Plasmodium falciparum [3]): 8.3 µM
- IC50 (Plasmodium falciparum [33]): 260 nM
- IC50 (Plasmodium falciparum [34]): 290 nM
- CC50 at 24 h [32]: 7 µM

SMILES: Brc1ccc2cc(CNCC3CCNCC3)sc2c1
- IC50 (Plasmodium falciparum [1]): 1000 nM
- IC50 (Plasmodium falciparum [2]): 1.5 µM
- IC50 (Plasmodium falciparum [3]): 1.4 µM
- IC50 (Plasmodium falciparum [33]): 730 nM
- IC50 (Plasmodium falciparum [34]): 53 nM
